Laboratory results reported in paper PMC3786410 (Bioorganic & medicinal chemistry, 2013).
Like-named read-outs stand apart in the source and are kept apart here. One block for each compound: values may come before it.

How the values were obtained:
[1] = system: CRE-bla parental cell line; assay: parental CRE-bla CHO cell line counterscreen assay; type: cell-based
In short: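 Counterscreen in the parental CRE-β-lactamase reporter CHO line without S1PR2, run alongside the S1PR2 assay. Hits were retested in triplicate at 5 micromolar and then tested in dose response.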

CRE = conditions: ref PubChem AID 662; cited from earlier work
S1PR2 [2] = biological target: T1, S1PR2 (Homo sapiens, UniProt O95136); assay: S1PR2 CRE-bla CHO reporter agonist assay; type: cell-based; conditions: for EC50: read-out: EC50 S1PR2; for Emax: read-out: Max Activity (% of 1 μM S1P)
In short: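 Stable CHO line carrying a CRE-driven β-lactamase reporter and expressing human S1PR2, run in 384-well format. […] For antagonist challenge, agonist dose responses were run with a reference S1PR2 antagonist at 10, 30 or 90 nM.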

S1PR1 = S1PR1 (Homo sapiens, UniProt P21453); assay: S1PR1 agonist assay; type: cell-based
S1PR3 = S1PR3 (Homo sapiens, UniProt Q99500); assay: S1PR3 agonist assay; type: cell-based
S1PR4 = biological target: T2, S1PR4 (Homo sapiens, UniProt O95977); assay: S1PR4 agonist assay; type: cell-based
T2 sequence (O95977 1-384): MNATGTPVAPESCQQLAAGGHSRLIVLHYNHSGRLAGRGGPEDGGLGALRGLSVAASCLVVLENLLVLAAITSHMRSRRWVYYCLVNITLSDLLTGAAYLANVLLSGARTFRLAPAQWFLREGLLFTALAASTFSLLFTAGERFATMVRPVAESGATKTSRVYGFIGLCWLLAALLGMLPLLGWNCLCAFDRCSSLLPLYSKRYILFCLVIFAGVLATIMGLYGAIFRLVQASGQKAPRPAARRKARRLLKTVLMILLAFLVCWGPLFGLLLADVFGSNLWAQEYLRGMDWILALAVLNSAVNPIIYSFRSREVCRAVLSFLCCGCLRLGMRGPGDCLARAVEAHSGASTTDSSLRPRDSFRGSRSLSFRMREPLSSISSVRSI

S1PR5 = S1PR5 (Homo sapiens, UniProt Q9H228); assay: S1PR5 agonist assay; type: cell-based
wild type S1PR2 = wild type S1PR2 (Homo sapiens, UniProt O95136); assay: GloSensor cAMP assay, wild type S1PR2-eGFP Jump-In CHO cells; type: cell-based
[3] = biological target: triple mutant S1PR2 (R108A, E109A and K269A) (Homo sapiens, UniProt O95136, E109A/K269A/R108A); assay: GloSensor cAMP assay, triple mutant S1PR2-eGFP Jump-In CHO cells; type: cell-based
S1PR2 [4] = biological target: T1, S1PR2; assay: JTE-013 inhibition of agonists in the S1PR2 CRE-bla assay; type: cell-based; conditions: linear regression of Schild plot, against S1P
S1PR2 [5] = biological target: T1, S1PR2; assay: 33P-S1P radioligand competition binding assay; conditions: read-out: IC50, displacement of radiolabeled S1P, S1PR2-CRE bla cells, 4°C

T1 sequence (O95136 whole entry): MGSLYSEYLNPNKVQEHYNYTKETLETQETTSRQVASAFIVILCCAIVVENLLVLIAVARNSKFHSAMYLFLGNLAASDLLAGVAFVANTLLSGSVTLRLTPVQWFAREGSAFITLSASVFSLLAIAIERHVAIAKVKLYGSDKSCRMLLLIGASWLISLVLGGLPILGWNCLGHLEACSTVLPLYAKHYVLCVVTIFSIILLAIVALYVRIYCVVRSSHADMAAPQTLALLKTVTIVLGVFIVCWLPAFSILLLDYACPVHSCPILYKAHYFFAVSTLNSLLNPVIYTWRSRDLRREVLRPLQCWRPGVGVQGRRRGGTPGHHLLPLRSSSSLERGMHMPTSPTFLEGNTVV
Sequence of S1PR5 (Q9H228 whole entry, species assumed): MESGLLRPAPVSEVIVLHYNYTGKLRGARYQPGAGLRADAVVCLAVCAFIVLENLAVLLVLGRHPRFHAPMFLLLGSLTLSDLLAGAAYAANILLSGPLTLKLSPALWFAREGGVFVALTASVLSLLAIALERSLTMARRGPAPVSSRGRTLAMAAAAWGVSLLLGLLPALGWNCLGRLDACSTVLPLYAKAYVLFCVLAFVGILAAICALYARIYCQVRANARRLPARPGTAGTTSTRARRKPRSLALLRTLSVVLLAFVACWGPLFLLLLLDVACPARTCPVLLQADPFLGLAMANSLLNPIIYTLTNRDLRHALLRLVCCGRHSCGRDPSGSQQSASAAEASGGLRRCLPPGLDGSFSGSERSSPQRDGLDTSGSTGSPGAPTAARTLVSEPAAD
Sequence of S1PR1 (P21453 whole entry, species assumed): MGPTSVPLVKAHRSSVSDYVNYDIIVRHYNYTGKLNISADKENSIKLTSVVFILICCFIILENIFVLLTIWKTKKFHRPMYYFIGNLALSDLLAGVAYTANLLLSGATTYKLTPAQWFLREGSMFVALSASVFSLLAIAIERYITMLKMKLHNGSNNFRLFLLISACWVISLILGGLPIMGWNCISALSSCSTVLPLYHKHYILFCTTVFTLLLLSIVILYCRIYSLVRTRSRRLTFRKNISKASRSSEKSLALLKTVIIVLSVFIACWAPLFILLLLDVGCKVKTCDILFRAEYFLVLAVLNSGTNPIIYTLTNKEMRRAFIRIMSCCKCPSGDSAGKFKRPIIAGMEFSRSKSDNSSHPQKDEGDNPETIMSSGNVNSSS
Sequence of wild type S1PR2 (O95136 whole entry): as the sequence (O95136 whole entry) above
Sequence of S1PR3 (Q99500 whole entry, species assumed): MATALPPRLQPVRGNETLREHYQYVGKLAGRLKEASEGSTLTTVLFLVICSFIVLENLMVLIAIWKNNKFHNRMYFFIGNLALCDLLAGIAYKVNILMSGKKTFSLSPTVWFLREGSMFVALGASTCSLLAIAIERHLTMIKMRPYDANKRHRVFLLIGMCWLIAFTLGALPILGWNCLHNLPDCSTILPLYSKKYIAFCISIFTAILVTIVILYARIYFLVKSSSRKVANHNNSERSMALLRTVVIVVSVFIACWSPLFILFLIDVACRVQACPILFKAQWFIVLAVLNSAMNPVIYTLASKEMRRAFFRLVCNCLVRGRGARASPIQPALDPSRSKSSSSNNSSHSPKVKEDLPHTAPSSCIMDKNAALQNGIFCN
Sequence of triple mutant S1PR2 (R108A, E109A and K269A) (O95136 whole entry R108A/E109A/K269A): as the sequence (O95136 whole entry) above, with R108A, E109A, K269A counted along it

Structure (SMILES): CCOC(=O)c1c(C)n(C)c2ccc(OCC(O)Cn3nc(C)cc3C)cc12 (stereo not drawn) [MLS000049871]
activity in the CRE-bla counterscreen (in words) [1]: inactive | activity in PubChem AID 662 (CRE): active

increase in potency (S1PR2 [2]; cyanide group in place of the trifluoromethyl of 10): 1.6 fold | EC50 (S1PR2 [2]; Table 3, synthesized compounds): 480 nM | Emax (S1PR2 [2]; Table 3): 100% | activity in S1PR1 agonist assay (S1PR1): inactive | activity in S1PR3 agonist assay (S1PR3): inactive | activity in S1PR4 agonist assay (S1PR4): inactive | activity in S1PR5 agonist assay (S1PR5): inactive | EC50 (wild type S1PR2; read-out: EC50, cAMP response): 1600 nM
Structure (SMILES): Cc1cc(C(=O)Cn2cc(C#N)ccc2=O)c(C)n1Cc1ccccc1 [compound 14]
activity in the CRE-bla counterscreen (in words) [1]: inactivity

agonist efficacy (in words) (wild type S1PR2): full agonists
Structure (SMILES): CCCCCCCCCCCCC/C=C/[C@@H](O)[C@@H](N)COP(=O)(O)O [S1P, Sphingosine 1-phosphate, reference compound]
cAMP response (in words) [3]: did not elicit a rise in luciferase activity

Structure (SMILES): Cc1nn(C)c2nc(NNC(=O)Nc3cc(Cl)nc(Cl)c3)cc(C(C)C)c12 [JTE-013]
Ki (S1PR2 [4]): 20 nM | IC50 (S1PR2 [5]): 53 nM

EC50 (S1PR2 [2]; Table 2, purchased analogues of XAX-164): 550 nM | Emax (S1PR2 [2]; Table 2): 130% | activity in S1PR1 agonist assay (S1PR1): inactive | activity in S1PR3 agonist assay (S1PR3): inactive | activity in S1PR4 agonist assay (S1PR4): inactive | activity in S1PR5 agonist assay (S1PR5): inactive
Structure (SMILES): Cc1ccc(Sc2ccc(C3SCCS3)cc2[N+](=O)[O-])cc1 [compound 3]
